Experimental data: ChEMBL document CHEMBL2417429, “Direct and nitroxyl (HNO)-mediated reactions of acyloxy nitroso compounds with the thiol-containing proteins glyceraldehyde 3-phosphate dehydrogenase and alkyl hydroperoxide reductase subunit C” (J Med Chem, 2013)
Where a name gives a salt, the structure may show the parent alone. Active and inactive are the calls of the source. No cut-off for these calls is given here.

How the values were obtained:
[1] = target: Glyceraldehyde-3-phosphate dehydrogenase (Oryctolagus cuniculus) (UniProt P46406); assay: Binding affinity to rabbit muscle GAPDH peptide V232 to R245 assessed as formation of mixture of sulfinamide and sulfinic acid by LC-MS analysis
Summary of the method: (§1)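 GAPDH from rabbit muscle, untreated or donor-treated, digested with trypsin (monomer:trypsin 20:1 w/w) in 50 mM Tris-HCl, 37 °C, 12−16 h; quenched by freezing. 10 μM digest in 1:1 2% formic acid/methanol run by LC-MS on a high-resolution Orbitrap in positive ion mode; tryptic peptides identified by m/z.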

[2] = Binding affinity to alkyl hydroperoxide reductase subunit C C165S mutant (unknown origin) assessed as formation of mixture of sulfinamide and sulfinic acid at Cys46 by LC-MS analysis
Summary of the method: (§2)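 AhpC C165S pre-reduced with DTT 30 min, desalted on spin column, concentration by A280 (ε 23400 M−1 cm−1). Protein (50 μM) treated with HNO donor (1, 5, 10, 50 equiv) in 0.1 M Tris pH 7.6, room temperature, 60 min; desalted into 25 mM ammonium bicarbonate pH 7.75. Asp-N digest (20:1 w/w, 37 °C, 12−16 h). LC-MS of D41−G51 peptide on high-resolution Orbitrap, positive ion mode.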

[3] = target: Glyceraldehyde-3-phosphate dehydrogenase (Oryctolagus cuniculus) (UniProt P46406); assay: Binding affinity to rabbit muscle GAPDH tryptic peptide I143 to K159 assessed as formation of disulfide bond by LC-MS analysis; summary of the method: as §1
[4] = target: Glyceraldehyde-3-phosphate dehydrogenase (Oryctolagus cuniculus, UniProt P46406); assay: (§3) Inhibition of rabbit muscle GAPDH assessed as residual enzyme activity after 60 mins by spectrophotometry
Summary of the method: (§4)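 Rabbit muscle GAPDH incubated with donor (0.1, 0.5, 1, 5, 10, 100 μM) in 0.1 M sodium phosphate pH 7.4, 25 °C, 60 min. NAD+ and glyceraldehyde-3-phosphate then added in a sealed cuvette; NADH formation followed at 340 nm every minute for 30 min. Runs typically in triplicate, mean ± SE; IC50 from sigmoidal fit of percent-of-control activity.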

[5] = Binding affinity to alkyl hydroperoxide reductase subunit C C165S mutant peptide D41 to G51 (unknown origin) assessed as sulfinic acid or sulfinamide modification by MALDI-TOF MS
Summary of the method: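 Pre-reduced, desalted AhpC C165S (50 μM) incubated with HNO donor (1, 5, 10, 50 equiv) in 0.1 M Tris pH 7.6, 60 min at room temperature. Buffer exchanged into ammonium bicarbonate, then Asp-N digest (20:1 w/w, 37 °C, 12−16 h). Digest mixed 1:1 with dihydroxybenzoic acid matrix; D41−G51 peptide mass read by MALDI-TOF.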

[6] = target: Glyceraldehyde-3-phosphate dehydrogenase (Oryctolagus cuniculus) (UniProt P46406); assay: Residual activity of rabbit muscle GAPDH at 1 uM after 60 mins by spectrophotometry
[7] = Chemical stability of the compound in neutral buffer assessed as rate constant at 1 mM by stopped-flow UV-Vis spectrophotometry; assay type: physicochemical; conditions: 1000 µM
[8] = Half life of the compound in neutral buffer at 1 mM by stopped-flow UV-Vis spectrophotometry; assay type: physicochemical; conditions: 1000 µM
[9] = Binding affinity to alkyl hydroperoxide reductase subunit C C165S mutant (unknown origin) assessed as unreacted thiol in peptide D41 to G51 by LC-MS analysis; summary of the method: as §2
[10] = target: Glyceraldehyde-3-phosphate dehydrogenase (Oryctolagus cuniculus) (UniProt P46406); assay: Binding affinity to rabbit muscle GAPDH assessed as structural modifications at 5 mM after 60 mins by SDS-PAGE
[11] = target: Glyceraldehyde-3-phosphate dehydrogenase (Oryctolagus cuniculus) (UniProt P46406); assay: Reversible inhibition of rabbit muscle GAPDH assessed as residual enzyme activity at 1 uM after 60 mins followed by incubation with DTT by spectrophotometry relative to control
Summary of the method: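 GAPDH (rabbit muscle) exposed to inhibitor for 60 min in 0.1 M phosphate pH 7.4 at 25 °C, then incubated with DTT (100 mM) for 60 min. Residual activity measured by NADH build-up at 340 nm after adding NAD+ and glyceraldehyde-3-phosphate, read each minute over 30 min; expressed as percent of control.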

[12] = target: Glyceraldehyde-3-phosphate dehydrogenase (Oryctolagus cuniculus) (UniProt P46406); assay: as §3; summary of the method: as §4
[13] = Binding affinity to alkyl hydroperoxide reductase subunit C C165S mutant (unknown origin) assessed as formation of sulfinic acid of Cys46 of peptide D41 to G51 by LC-MS analysis; summary of the method: as §2
[14] = target: Glyceraldehyde-3-phosphate dehydrogenase (Oryctolagus cuniculus) (UniProt P46406); assay: Binding affinity to rabbit muscle GAPDH peptide V232 to R245 assessed as formation of sulfinic acid of Cys244 by LC-MS analysis; summary of the method: as §1
[15] = target: Glyceraldehyde-3-phosphate dehydrogenase (Oryctolagus cuniculus) (UniProt P46406); assay: Binding affinity to rabbit muscle GAPDH assessed as structural modifications of Cys149, Cys153 and Cys244 at 5 mM after 60 mins by MALDI-TOF MS
[16] = Binding affinity to alkyl hydroperoxide reductase subunit C C165S mutant (unknown origin) assessed as presence of S-nitrosated D41 to G51 peptide by LC-MS analysis; summary of the method: as §2
[17] = Binding affinity to alkyl hydroperoxide reductase subunit C C165S mutant (unknown origin) assessed as structural modifications by SDS-PAGE
[18] = target: Glyceraldehyde-3-phosphate dehydrogenase (Oryctolagus cuniculus) (UniProt P46406); assay: Binding affinity to rabbit muscle GAPDH peptide V232 to R245 assessed as formation of S-nitrosated peptide by LC-MS analysis
[19] = Binding affinity to alkyl hydroperoxide reductase subunit C C165S mutant (unknown origin) assessed as formation of sulfinic acid by LC-MS analysis
Summary of the method: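 AhpC C165S reduced with DTT, desalted by spin column, quantified at 280 nm; 50 μM protein incubated with compound (1, 5, 10, 50 equiv) in 0.1 M Tris pH 7.6, room temperature, 60 min; desalted into 25 mM ammonium bicarbonate, Asp-N digest (20:1 w/w, 37 °C, 12–16 h); Orbitrap LC-MS, 55 min gradient, positive ion.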

[20] = target: Glyceraldehyde-3-phosphate dehydrogenase (Oryctolagus cuniculus) (UniProt P46406); assay: Binding affinity to rabbit muscle GAPDH peptide V232 to R245 assessed as formation of sulfinic acid and N-phenylsulfinamide by LC-MS analysis
[21] = Binding affinity to alkyl hydroperoxide reductase subunit C C165S mutant (unknown origin) assessed as formation of sulfinamide and sulfinic acid by LC-MS analysis; summary of the method: as §2

Chain of Glyceraldehyde-3-phosphate dehydrogenase (Oryctolagus cuniculus) (P46406 whole entry, looked up): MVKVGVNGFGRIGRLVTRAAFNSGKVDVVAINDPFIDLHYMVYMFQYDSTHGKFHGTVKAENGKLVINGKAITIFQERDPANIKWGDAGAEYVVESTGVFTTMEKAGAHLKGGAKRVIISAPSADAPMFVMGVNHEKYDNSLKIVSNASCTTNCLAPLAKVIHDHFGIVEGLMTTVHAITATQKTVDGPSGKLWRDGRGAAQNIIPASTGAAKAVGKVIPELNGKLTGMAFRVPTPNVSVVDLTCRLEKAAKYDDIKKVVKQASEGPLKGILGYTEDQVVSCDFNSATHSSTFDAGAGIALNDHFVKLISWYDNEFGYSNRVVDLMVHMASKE
Chain of Glyceraldehyde-3-phosphate dehydrogenase (P46406 whole entry): as the sequence (P46406 whole entry, looked up) above

| SMILES | Activity [3] | IC50 [4] | Activity [5] | residual activity [6] | Activity [9] | Activity [10] | inhibition [12] | Activity [15] | also measured |
| --- | --- | --- | --- | --- | --- | --- | --- | --- | --- |
| O=S(=O)(NO)c1ccccc1Br | Active | – | – | – | – | – | – | – | Activity [1]: Active; Activity [2]: Active |
| O=NC1(OC(=O)C(F)(F)F)CCCCC1 [1-NITROSOCYCLOHEXYL TRIFLUOROACETATE] | – | 670 nM | Active | 42% | inactive | – | – | – | Activity [2]: Active; K [7]: 5.74 s⁻¹; t1/2 [8]: 0.121 s |
| CC(C)(C)C(=O)OC1(N=O)CCCCC1 | Active | 150 nM | Active | 76% | inactive | inactive | Dose-dependent effect | Active | Activity [11]: 88%; Activity [13]: Active; Activity [14]: Active |
| N[C@@H](CCC(=O)N[C@@H](CSN=O)C(=O)NCC(=O)O)C(=O)O | – | – | – | – | – | – | – | – | Activity [16]: Active |
| CC(=O)OC1(N=O)CCCCC1 [1-NITROSOCYCLOHEXYL ACETATE] | Active | 200 nM | Active | 5% | inactive | inactive | Dose-dependent effect | Active | Activity [11]: 12%; Activity [17]: Active; Activity [13]: Active; Activity [14]: Active |
| CCN(CC)N(O)N=O | – | – | – | – | – | – | – | – | Activity [16]: Active; Activity [18]: Active |
| O=Nc1ccccc1 | Active | – | – | – | – | – | – | – | Activity [19]: Active; Activity [20]: Active |
| [O-][N+]([O-])=NO [ANGELI'S SALT] | Active | 400 nM | Active | – | inactive | inactive | Dose-dependent effect | Active | Activity [21]: Active; Activity [1]: Active |
